Test results reported in PubChem BioAssay.
The source made the active and inactive calls.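 How the source made its calls, unless noted: active means compounds giving at least 50% inhibition in the cell-based MKP-3 phosphatase rescue imaging test; inactive means the rest.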

Legend:
[1] = inhibitors of TNFa-induced NFkB p65 translocation, primary screen, imaging, HUVEC, MLSMR starter and 10KST1 sets (AID 438;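 active means inhibition above 20% together with a positive visual image hit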;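 further: compound added about 3h40 before a 20 min TNFalpha stimulation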;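 on inhibition: signal is the nuclear over cytoplasmic p65 intensity ratio per well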); conditions: HUVEC TNFa-induced p65 nuclear translocation; cell count: measured here: nuclei count (cytotoxicity indicator), at 2.08 µM; inhibition: at 2 µM, stronger effect = higher value, 0% TNFa-plus-vehicle, 100% no-TNFa wells
[2] = inhibitors of E-selectin induction by TNFa, primary screen, imaging, HUVEC, immunofluorescence, MLSMR starter and 10KST1 sets (AID 487;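 active means visually confirmed hit in the image check and inhibition above 20%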;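 on inhibition: signal is fraction of cell area covered by stained E-selectin grains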;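 on nuclei count: 100% = median nuclei count of all wells on the same plate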); conditions: HUVEC TNFalpha-induced E-selectin immunofluorescence imaging, at 2 µM; inhibition: stronger effect = higher value; nuclei count: measured here: cell number, toxicity
[3] = DUSP6 inhibitors restoring Erk phosphorylation by chemical complementation, primary imaging in DUSP6-transfected HeLa (AID 609); conditions: HeLa MKP-3 transfected, phospho-Erk imaging KS statistic, at 10 µM, cells stimulated with TPA for 15 min;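 on inhibition: phospho-Erk level distribution per well compared with pooled transfected vehicle control wells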
[4] = target: Dual specificity protein phosphatase 6 (Homo sapiens) (UniProt Q16828); assay: as above; conditions: HeLa MKP-3 transfected, phospho-Erk imaging KS statistic; at 10 µM; stronger effect = higher value; cells stimulated with TPA for 15 min
Sequence of Dual specificity protein phosphatase 6 (Homo sapiens) (Q16828 whole entry, looked up): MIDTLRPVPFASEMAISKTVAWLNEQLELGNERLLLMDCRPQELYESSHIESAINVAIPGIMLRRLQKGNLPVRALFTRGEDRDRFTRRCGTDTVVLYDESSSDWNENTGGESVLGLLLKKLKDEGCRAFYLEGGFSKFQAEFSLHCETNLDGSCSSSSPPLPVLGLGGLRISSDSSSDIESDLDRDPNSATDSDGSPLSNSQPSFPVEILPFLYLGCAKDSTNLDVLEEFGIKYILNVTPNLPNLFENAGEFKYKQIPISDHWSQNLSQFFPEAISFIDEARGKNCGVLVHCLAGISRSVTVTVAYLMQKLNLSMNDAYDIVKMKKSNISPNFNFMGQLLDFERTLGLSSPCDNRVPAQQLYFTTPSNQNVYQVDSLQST

[5] = target: Voltage-gated potassium channel subunit beta-2 (Rattus norvegicus) (UniProt P62483); assay: KvBeta enzyme negative modulators, primary screen, biochemical, NADPH fluorescence (AID 622;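 active means fluorescence slope higher than the sample average by over 3 SD, cut at about -0.22 in these data, passing the limit was not always enough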;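 further: slope of raw intensity against log time taken from 70 to 1610 s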); conditions: recombinant KvBeta, 4-cyanobenzaldehyde reduction, at 10 µM, stronger effect = higher value
Sequence of Voltage-gated potassium channel subunit beta-2 (Rattus norvegicus) (P62483 whole entry, looked up): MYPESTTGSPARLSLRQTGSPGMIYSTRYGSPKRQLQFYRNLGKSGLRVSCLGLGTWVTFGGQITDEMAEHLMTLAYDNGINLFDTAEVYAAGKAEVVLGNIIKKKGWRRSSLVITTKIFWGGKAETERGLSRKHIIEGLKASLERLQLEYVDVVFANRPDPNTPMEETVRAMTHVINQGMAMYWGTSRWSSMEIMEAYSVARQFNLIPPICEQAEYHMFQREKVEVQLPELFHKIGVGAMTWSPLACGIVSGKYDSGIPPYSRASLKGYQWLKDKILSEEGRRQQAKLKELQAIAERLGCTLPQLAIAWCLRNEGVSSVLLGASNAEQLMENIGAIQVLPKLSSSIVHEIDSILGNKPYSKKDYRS

[6] = target: Voltage-gated potassium channel subunit beta-2 (Rattus norvegicus) (UniProt P62483); assay: KvBeta positive modulators, primary screen, biochemical, NADPH fluorescence (AID 623;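 active means NADPH fluorescence slope more negative than the mean of all samples by about 3 SD, 99.7% confidence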;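 further: fluorescence intensity change per second fitted from 20 to 320 s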); conditions: Recombinant KvBeta, NADPH fluorescence decrease slope, 10 min; at 10 µM; stronger effect = lower value
[7] = target: Muscarinic acetylcholine receptor M4 (Homo sapiens) (UniProt P08173); assay: compounds altering M4/GIRK thallium flux, either direction, primary screen, M4 allosteric agonist project, cell-based, HEK293 M4/GIRK, BTC-AM (AID 625;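 active means fluorescence slope after compound addition differing from the mean of all tested samples at 99.7% confidence, mostly higher but some lower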;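 further: thallium influx through GIRK channels coupled to M4 in HEK293 cells with BTC-AM dye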); conditions: at 10 µM, actives lie on both sides
Sequence of Muscarinic acetylcholine receptor M4 (Homo sapiens) (P08173 whole entry, looked up): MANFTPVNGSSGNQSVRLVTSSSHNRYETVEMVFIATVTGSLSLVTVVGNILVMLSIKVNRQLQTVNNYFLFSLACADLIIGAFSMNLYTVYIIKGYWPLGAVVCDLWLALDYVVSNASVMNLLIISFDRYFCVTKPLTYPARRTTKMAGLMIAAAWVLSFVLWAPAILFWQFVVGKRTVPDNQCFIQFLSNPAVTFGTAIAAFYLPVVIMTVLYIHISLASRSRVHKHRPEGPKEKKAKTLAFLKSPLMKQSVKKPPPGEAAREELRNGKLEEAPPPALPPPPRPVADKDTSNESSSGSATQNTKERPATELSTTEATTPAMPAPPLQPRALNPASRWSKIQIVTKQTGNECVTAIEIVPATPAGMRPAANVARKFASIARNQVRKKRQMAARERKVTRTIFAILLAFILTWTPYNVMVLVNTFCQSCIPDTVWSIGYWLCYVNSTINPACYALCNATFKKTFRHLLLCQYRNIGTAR
Outline: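 assay system = HEK293 cells with M4 receptor and GIRK channels | medium = pH 7.3 thallium assay buffer | doses = 10 µM final, single point | timing = cells overnight at 37 °C, BTC-AM loading 1 h, reads 2 min total | signal = BTC-AM fluorescence, 1 Hz kinetic reads | read-out = post-addition slope, 15–24 s, of baseline-normalized fluorescence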

[8] = inhibitors of larval lipid processing in zebrafish, primary screen, whole organism, PED6 fluorescence, gall bladder and intestine (AID 686;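 active means a full or partial loss of lipid-probe fluorescence in the fish gall bladder, intestine or both, judged by eye; inactive means no fluorescence loss, or compound toxic to the fish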;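 further: larvae 5 to 7 days old with five fish per well; signal comes from phospholipase A2 cleavage of quenched PED6 carried via bile; overnight exposure to compound and PED6 before scoring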); conditions: Zebrafish larvae PED6 lipid processing, fluorescence scoring; screened at 20 µM (by protocol)
Outline: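 Also added: quenched phospholipase substrate PED6, 100 nM final, ingested by larvae; System: zebrafish larvae, 5-7 d; Quantity: 5 larvae per well; Compound: 20 µM single dose; Schedule: overnight compound and PED6 incubation; Read-out: visual per-well fluorescence inhibition score; Measured by: By-eye fluorescence microscopy; Medium: E3.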

[9] = inhibitors of Chlamydomonas gravitaxis, primary screen, whole organism, Chlamydomonas reinhardtii, WT vs cilia-less mutant, absorbance, 96-well (AID 463189;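 active means inhibition at or above 50% relative to wild type and mutant plate controls; inactive means inhibition below 50%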;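 further: 0% = wild type cc124 cells in DMSO and 100% = ciliumless bld1 mutant cells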); conditions: OD600 absorbance, 2 days, at 10 µM, stronger effect = higher value
[10] = measured here: cell density z-score
[11] = measured here: nuclear c-Myc green intensity z-score
[12] = measured here: nuclear pErk red intensity z-score, stronger effect = higher value

| SMILES | cell count [1] | inhibition [1] | inhibition [2] | nuclei count [2] | z-score [3, 10] | z-score [3, 11] | z-score [3, 12] | inhibition [4] | fluorescence slope [5] | NADPH fluorescence slope [6] | fluorescence slope [7] | outcome [8] | inhibition [9] |
| --- | --- | --- | --- | --- | --- | --- | --- | --- | --- | --- | --- | --- | --- |
| COc1ccc(CSC2=NCCN2)cc1Cl | 382 | -2.2% (inactive) | -95.2% (inactive) | 83.1% | -0.238 | 2.09 | 0.748 | 9.42% (inactive) | -0.459 (inactive) | -7e-05 (inactive) | 0.00397 (inactive) | inactive | 143% (active) |
| C=CCn1c(=N)c(C(=O)OCC)cc2c(=O)n3cccc(C)c3nc21 | 614 | 5.3% (inactive) | -125% (inactive) | 149% | -2.08 | 1.41 | 1.9 | -9.66% (inactive) | -0.114 (inactive) | -2e-05 (inactive) | 0.00285 (inactive) | inactive | 159% (active) |
| CCOCCn1c(SCc2c(F)cccc2Cl)nc2c1c(=O)[nH]c(=O)n2C | 620 | 3.9% (inactive) | -40.4% (inactive) | 114% | -0.473 | 0.0694 | 0.197 | -9.53% (inactive) | -0.472 (inactive) | -4.5e-05 (inactive) | 0.00638 (inactive) | inactive | -4.7% (inactive) |
| Cc1cccc(OCCN2CSC(=S)N(C)C2)c1 | 542 | -14.5% (inactive) | -138% (inactive) | 129% | 0.0536 | -1.14 | 0.0169 | 9.42% (inactive) | -0.494 (inactive) | -7.6e-05 (inactive) | 0.0046 (inactive) | inactive; toxic | 45.3% (inactive) |
| CCOC(=O)CSc1nc(N2CCOCC2)c2c(c1C#N)CC(C)(C)N(C)C2 | 531 | -4.6% (inactive) | -19.7% (inactive) | 102% | -0.379 | 0.944 | -0.77 | 1.42% (inactive) | -0.505 (inactive) | 4.1e-05 (inactive) | 0.00477 (inactive) | inactive | 33.8% (inactive) |
| COc1ccc(C(=O)OC(C)CN2CCN(C)CC2)cc1OC (stereo not given) | 386 | 2.6% (inactive) | -35.7% (inactive) | 154% | -1.91 | 0.605 | 1.37 | -11% (inactive) | -0.446 (inactive) | -9.4e-05 (inactive) | 0.00501 (inactive) | inactive | 21.4% (inactive) |
| Nc1ccc2oc(-c3cc(Br)ccc3Cl)nc2c1 | 569 | 3.7% (inactive) | -26.9% (inactive) | 171% | 0.555 | -1.29 | 0.312 | 9.91% (inactive) | -0.00932 (inactive) | 8.2e-06 (inactive) | 0.00586 (inactive) | inactive | 15.1% (inactive) |
| CSc1nc(C)c2c(c1C#N)CCCC2 | 507 | -9.7% (inactive) | -266% (inactive) | 148% | -0.174 | -0.19 | -1.41 | 1.04% (inactive) | -0.455 (inactive) | -3.8e-05 (inactive) | 0.00451 (inactive) | inactive | 10.6% (inactive) |
| CCCCc1cc(=O)oc2c(CN3CCCC3)c(O)ccc12 | 600 | -1.9% (inactive) | 32.2% (inactive) | 151% | 0.99 | -0.992 | -0.105 | 4.37% (inactive) | -0.0163 (inactive) | 5.9e-06 (inactive) | 0.00474 (inactive) | inactive | -2.81% (inactive) |
| CN(C)c1nc(OCCNC(=O)Nc2ccccc2)nc(N(C)C)n1 | 519 | -7.6% (inactive) | -47.8% (inactive) | 104% | 0.724 | -0.537 | -0.187 | 5.42% (inactive) | -0.522 (inactive) | 5.3e-05 (inactive) | 0.00455 (inactive) | inactive | 36.3% (inactive) |
| CCOc1ccc(-c2nc(C#N)c(NCC(C)C)o2)cc1 | 402 | -4% (inactive) | -45.5% (inactive) | 159% | -1.19 | -0.813 | 2.25 | -2.69% (inactive) | -0.474 (inactive) | -8e-05 (inactive) | 0.00573 (inactive) | inactive | -4.03% (inactive) |
| CCCNC1=C(C)C(=O)CC1 | 602 | -0.5% (inactive) | -37.1% (inactive) | 120% | -1.42 | 0.756 | 1.36 | -0.233% (inactive) | -0.481 (inactive) | -4.1e-05 (inactive) | 0.00471 (inactive) | inactive | 3.26% (inactive) |
| O=c1[nH]c2sc3c(c2c(=O)n1Cc1ccccc1)CCC3 | 602 | -2.5% (inactive) | -99.8% (inactive) | 146% | 0.896 | 0.335 | -0.051 | 9.07% (inactive) | -0.453 (inactive) | -0.000103 (inactive) | 0.00552 (inactive) | inactive | -9.09% (inactive) |
| CCOc1ccc(C2CC(c3ccccc3)Nc3nc(N)nn32)cc1 (stereo not given) | 364 | -2.2% (inactive) | -80.6% (inactive) | 144% | 1.38 | -1.02 | 0.957 | 11.9% (inactive) | -0.467 (inactive) | -0.000102 (inactive) | 0.00481 (inactive) | inactive | -15.5% (inactive) |
| O=C(NCc1ccco1)c1ccc(=O)[nH]n1 | 578 | 3.8% (inactive) | -71.8% (inactive) | 91.1% | 0.426 | -0.894 | -1.39 | 28.1% (inactive) | -0.539 (inactive) | -4.2e-05 (inactive) | 0.00665 (inactive) | inactive | 29.4% (inactive) |
| Cn1c(=O)c2c(nc(NCc3ccco3)n2Cc2ccc(Cl)cc2Cl)n(C)c1=O | 644 | 3.3% (inactive) | -21.8% (inactive) | 104% | -0.0402 | -0.421 | 0.466 | 12.8% (inactive) | -0.405 (inactive) | -1.9e-05 (inactive) | 0.00546 (inactive) | inactive | -11.8% (inactive) |
| Cc1c(C)c2cc(Cl)c(O)c(CN3CCCC(C)C3)c2oc1=O (stereo not given) | 540 | -4.7% (inactive) | 45.7% (inactive) | 94.2% | 0.999 | 0.842 | -1.58 | 9.37% (inactive) | -0.0221 (inactive) | -5.4e-06 (inactive) | 0.00608 (inactive) | inactive | -7.68% (inactive) |
| O=C(c1cc(N2CCCCC2)nc2ccccc12)N1CCOCC1 | 627 | 3.5% (inactive) | -37.7% (inactive) | 159% | -1.1 | 2.14 | 1.42 | -15% (inactive) | -0.422 (inactive) | -1.2e-05 (inactive) | 0.0052 (inactive) | inactive | 1.82% (inactive) |
| CCOc1ccc(/C(O)=C2/C(=O)C(=O)N(c3cc(C)on3)C2c2ccc(C(=O)OC)cc2)cc1 (stereo not given) | 391 | -0.4% (inactive) | -27.6% (inactive) | 105% | -0.142 | 1.45 | -0.188 | 9.37% (inactive) | -0.419 (inactive) | -1.9e-05 (inactive) | 0.00438 (inactive) | inactive | 11.4% (inactive) |
| Clc1ccc(COc2ccccn2)c(Cl)c1 | 600 | 2.8% (inactive) | -15.4% (inactive) | 138% | 0.311 | -1.08 | -1.17 | 23.8% (inactive) | -0.387 (inactive) | -4.6e-05 (inactive) | 0.00573 (inactive) | inactive | -0.499% (inactive) |
| Cc1cc(CC(=O)O)c(C)cc1CC(=O)O | 590 | -9.1% (inactive) | -39.7% (inactive) | 146% | -0.726 | 1.92 | 1.23 | -7.67% (inactive) | -0.445 (inactive) | -0.000138 (inactive) | 0.00496 (inactive) | inactive | -5.83% (inactive) |
| CCN(CC)Cc1cc(C(C)=O)ccc1OCC(C)C | 639 | 1.8% (inactive) | 3.7% (inactive) | 164% | -0.466 | 0.382 | -0.997 | -5.62% (inactive) | -0.462 (inactive) | -4.7e-05 (inactive) | 0.00565 (inactive) | inactive | 29.4% (inactive) |
| COC(=O)CC(=O)Cc1nc(N)nc(Nc2ccc(C)c(C)c2)n1 | 628 | 1.8% (inactive) | -16.8% (inactive) | 133% | 0.15 | 0.484 | 0.858 | -0.233% (inactive) | -0.442 (inactive) | -3e-05 (inactive) | 0.00526 (inactive) | inactive | 1.81% (inactive) |
| CCOC(=O)C1CCN(c2ncnc3c2cnn3-c2ccc(Cl)cc2)CC1 | 621 | -13.7% (inactive) | -82.8% (inactive) | 158% | 1.18 | -0.0217 | -0.611 | 27.4% (inactive) | -0.442 (inactive) | -1.8e-05 (inactive) | 0.00741 (inactive) | inactive | -0.354% (inactive) |
| CCCC(=O)N1CCc2[nH]c3ccccc3c2C1 | 502 | 4.2% (inactive) | 1.1% (inactive) | 167% | 0.76 | 0.615 | -0.975 | -5.62% (inactive) | -0.485 (inactive) | -2.8e-05 (inactive) | 0.0054 (inactive) | inactive | -3.97% (inactive) |
